Test: Toxicity liver stage against HepG2, at 10uM
Format: cell-based
Set-up: test concentration 10 uM, cell line HepG2-A16-CD81EGFP
Details: human, HepG2-A16-CD81EGFP cells; read-out: INHIBITION
Summary of the method: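 Uninfected HepG2-A16-CD81EGFP cells, 3 × 10^3 per well, 1536-well, plated on prespotted compound at 10 μM final, parasite-free screening media added to match infected plates; puromycin 10 μM positive, DMSO 0.5% negative; run in parallel with 48 h PbLuc assay at 37 °C, 5% CO2; viability by CellTiter-Glo luminescence, normalized to controls.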

SMILES | cytotoxicity at 10 µM
O=C(NS(=O)(=O)c1ccccc1)c1ccccc1F | 11.4%
CC[C@H]1CN2CC[C@H]1C[C@@H]2CNCc1cccc(C#N)c1 | 5.96%
Cc1nc(-c2ccc(S(=O)(=O)N3CCOCC3)cc2)co1 | -9.52%
O=C(N[C@H]1CCCC[C@@H]1O)c1ccc(-c2nc3ccccc3[nH]2)cc1 | -1.43%
CC(=O)c1cccc(NC(=O)C2CN(S(=O)(=O)C3CC3)C2)c1 | 3.62%
COC(=O)c1sccc1S(=O)(=O)NCCC(O)c1ccco1 (stereo unspecified) | -5.98%
CN(C)S(=O)(=O)N1CCN(c2cc(-n3cccc3)ncn2)CC1 | 0.781%
COc1ccc(CC(=O)Nc2c(C)nc(N3CCCC3)nc2C)cc1 | 2.05%
Cc1cccc(N2CC3(CCN(c4nncs4)C3)CC2=O)c1 (stereo unspecified) | 0.179%
Fc1cnc(N2CCCC3(CCN(c4ncccn4)C3)C2)nc1 (stereo unspecified) | -113%
COc1ccccc1NC(=O)NCC(O)(c1ccccc1)C1CC1 (stereo unspecified) | -19.5%
O=C(CC1CC1)N1CCn2cc(Cn3cncn3)nc2C1 | -8.87%
Cc1nn(CCCNC(=O)C2CCN(S(C)(=O)=O)CC2)c(Cl)c1Cl | -11.3%
CCn1nc(C)c(CN2CCNCC2)c1C | 6.4%
O=C(c1cnco1)N1CCC(Cc2cnc3ccccc3c2)CC1 | 5.08%
CC(C)c1cc(C(=O)N2CCN(c3ncc4c(n3)CCOC4)CC2)on1 | 1.57%
Cc1ccnc(C2CN(Cc3cnn(-c4ccccc4C(=O)O)c3)C2)n1 | 6%
O=C(c1cc(-n2cccn2)ccc1Cl)N1CCCC(N2CCCC2)C1 (stereo unspecified) | 1.86%
CNc1cc(C2CCCN2C(=O)CCc2cnn(C)c2C)ccn1 (stereo unspecified) | 5.98%
O=C(CCn1c(C(F)F)cc2cccnc21)NC1CCCCC1 | -27.9%
CC(C)CNC(=O)C1(Cc2ccccc2-c2cccs2)CCNC1 (stereo unspecified) | -31.2%
Cc1cc(-c2cnc(N3CCNC(=O)C3)nc2-c2ccoc2C)on1 | -25.5%
CCC(=O)N1CCC1c1cc(NC2CCCC2)nc(C)n1 (stereo unspecified) | -7.61%

SMILES | cytotoxicity at 10 µM
O=C(NC[C@]1(O)CN(Cc2ccccc2F)C[C@H]1O)c1cscn1 | -12%
CC(=O)N1CCCC1c1cccc(Cc2ccccc2F)n1 (stereo unspecified) | -1.44%
CC(C)CN1CCC(C(=O)NCCNC(=O)c2ccoc2)CC1 | 0.335%
COC(=O)N1CCC(NC(=O)c2cc(S(N)(=O)=O)ccc2C)CC1 | -1.22%
CN(Cc1cccs1)C(=O)CN1C(=O)c2cc(Cl)c(Cl)cc2C1=O | -6.13%
Cc1ccc(CNC(C)(C)c2noc(C(C)(C)C)n2)o1 | -9.02%
CCC(C)(CC(=O)OC)NCc1c(C)noc1C (stereo unspecified) | -3.19%
COc1ccccc1CC(C)CC(=O)N(C)Cc1cc(C)on1 (stereo unspecified) | 3.8%
COCCCNC(=O)Nc1ccc(OCc2noc(C3CC3)n2)cc1 | 7.04%
Cc1ccc(Cl)cc1NS(=O)(=O)c1cc(C(N)=O)n(C)c1 | 3.8%
O=C1NCCCCC1NC(=O)C1(c2ccc3c(c2)OCCO3)CCCC1 (stereo unspecified) | 0.969%
CCCC(C#N)NC(=O)CCCOc1cccc(C(C)=O)c1 (stereo unspecified) | -46.2%
O=C(NCCOc1ccc(Cl)cn1)Nc1nccs1 | 11.3%
COC(=O)N1CCCC(NC(=O)NCc2cccc(C)n2)C1 (stereo unspecified) | -8.62%
O=C(CCNc1ncccn1)NCc1csc(Br)c1 | 5.15%
O=C(NCC(O)COc1ccc(C(F)(F)F)cc1)Nc1nncs1 (stereo unspecified) | -14.2%
N#Cc1cccnc1NCCNC(=O)N1CCSCC1 | -1.22%
c1ccc(-c2nnc3ccc(N4CCC5(CCOC5)C4)nn23)cc1 (stereo unspecified) | 7.12%
CC(C)C(NC(=O)c1ccccc1)C(=O)N1CCC2(CC1)OCCO2 (stereo unspecified) | 5.44%
O=C(NCCn1ccnc1)c1cc(Br)c[nH]1 | -5.2%
CC(C)(C#N)CCCS(=O)(=O)c1nccn1-c1cccc(F)c1 | -1.12%
COCC(=O)NC(c1ccc(Cl)cc1)c1noc(C)n1 (stereo unspecified) | 6.66%
N#CCCN(Cc1ccccn1)C(=O)Nc1cccnc1 | 0.525%

SMILES | cytotoxicity at 10 µM
CC(=O)NCC1CCN(C(=O)c2ccc(Sc3ccccn3)cc2)CC1 | 9.15%
CC(=O)N1CCN(C(=O)c2ccc(Sc3ccccn3)cc2)CC1 | 10.7%
CC(NCCn1c(=O)oc2ccccc21)c1ccccn1 (stereo unspecified) | -7.1%
CC(C)COCCC(=O)Nc1cccnc1-n1cncn1 | 1.28%
O=C(CCC(=O)c1ccccc1)NC1(C(=O)NCC2CC2)CCCC1 | 2.26%
O=C(O)c1ccc(S(=O)(=O)Nc2ccccc2F)c(F)c1 | 5.51%
Cc1noc(CCCNC(=O)N2CCc3ccccc3C2CO)n1 (stereo unspecified) | 8.69%
COCC1CC2(CCN(Cc3nc(C)cs3)CC2)CO1 (stereo unspecified) | -111%
O=C(c1ccc(F)c(F)c1)N1CCC[C@]2(C[C@@H](OCC3CC3)CO2)C1 | -70.1%
CC(C)NC(=O)C1CN(C(=O)Nc2ccc(F)cc2)CC12CCOCC2 (stereo unspecified) | -80.9%
Cc1noc(C)c1CN1CCO[C@H]2CN(Cc3cccnc3)C[C@H]21 | -2.61%
COCC(=O)N1CC[C@@H](N2CCOCC2)[C@@H]1Cc1ccccc1 | -3.06%
Cc1cccnc1NCCNC(=O)c1cnc(-c2cccs2)nc1O | 4.62%
CC[C@H](CO)NC(=O)c1coc(COc2cccc(F)c2F)n1 | 3.08%
CN1CCC(N(C)C[C@H]2CC[C@@H](Cc3ccc4c(cnn4C)c3)O2)CC1 | 5.03%
CCn1cncc1Cn1cccc(C(F)(F)F)c1=O | -20.7%
COCCN1CCCC(O)(CN2CCN(c3ccncc3C)CC2)C1=O (stereo unspecified) | -6.45%
Cc1cc(NCc2noc(C(C)C)n2)nc(-c2ccccc2)n1 | 11%
Cc1ccc(-c2nc(CNS(=O)(=O)N(C)C)[nH]c2-c2ccccn2)cc1 | -0.678%
COc1ccc(CN(C)C(=O)c2nnc(CN(C)C)o2)cc1 | -3.42%
CCOC(=O)CNC(=O)N1CCOC(CCc2ccccc2)C1 (stereo unspecified) | -4.41%
Cc1ccsc1CN(CCN(C)C)C(=O)c1ccccc1C#N | -119%
CCc1cc(-c2cc[nH]n2)nc(N2CCCC2)n1 | 0.255%

SMILES | cytotoxicity at 10 µM
Cc1ncsc1CN1CCn2nc(CCC(=O)N3CCCC3)cc2C1 | -22.2%
COC(=O)c1cccc(CN(C)C(C)c2ccccn2)c1 (stereo unspecified) | 5.85%
CCC1CN(C(=O)c2ccccc2C(C)=O)CCN1C(C)C (stereo unspecified) | 0.684%
CCSCC(C)NCc1nn(C)c2ccc(C)cc12 (stereo unspecified) | 1.71%
COC(=O)[C@@H](NC(=O)c1coc(COc2cccc(F)c2F)n1)C(C)C | 1.31%
Cc1ncc(CNC2CC(=O)N(CCc3ccc(F)cc3)C2)n1C (stereo unspecified) | -0.309%
C[C@H](NC(=O)C1(N(C)Cc2ccccc2)Cc2ccccc2C1)C(N)=O | 0.521%
NC(=O)c1csc(N2C[C@@H](CN3CCCCC3)[C@@H](CO)C2)n1 | -1.39%
N#Cc1ccc(NCc2cc3n(n2)CCCN(C(=O)C2CCC2)C3)nc1 | -127%
c1cc(-c2cn[nH]c2)ccc1CN1CCNCC1 | 0.866%
Cc1ccccc1CN(CCO)Cc1ncc[nH]1 | -3.97%
CCNC(=O)[C@@H]1C[C@@H](n2cc(CC3CCCCC3)nn2)CN1 | 5.42%
COCc1cc(CNC(=O)c2cccc3c2OCC3)n[nH]1 | 8.97%
COc1ccc(CNCC(O)c2cccc(O)c2)cc1Br (stereo unspecified) | -3.86%
CCC(=O)N1CCc2[nH]cnc2C12CCN(C(=O)c1snnc1C)CC2 | 13.9%
O=C1CC(c2cccs2)c2cnn(C3CCCC3)c2N1 (stereo unspecified) | 23.3%
Cc1nnc2n1CCN(Cc1csc(-c3ccsc3)n1)C2 | -12.4%
COc1ccc(Cl)cc1NCCC(=O)NCCNc1cnccn1 | -10.3%
CCc1noc(CN(Cc2ccc3c(c2)OCO3)C2CCCC2)n1 | -0.315%
Cc1cc(C)c(CNC(=O)CC2CCCO2)c(=O)[nH]1 (stereo unspecified) | -10.7%
Cc1nccc(C(=O)NC(CN2CCCC2=O)c2ccccc2)n1 (stereo unspecified) | 8.01%
Cc1cc(CN2CCN(C(=O)NC(C)c3ccncc3)CC2)on1 (stereo unspecified) | -5.66%
COc1ccc(CC(=O)NC2CCN(CC(F)F)CC2)cc1OC | -8.48%

SMILES | cytotoxicity at 10 µM
O=C(NCC(F)(F)F)c1ccc(-c2ccco2)[nH]c1=O | -21.6%
CC(Cn1cccn1)NC(=O)Nc1nnc(C2CC2)s1 (stereo unspecified) | -1.71%
Cc1nc(C2CCCN(C(=O)c3ccc(Cn4cccn4)o3)C2)no1 (stereo unspecified) | -6.38%
CCOc1ccc(Cl)c(C(=O)NCc2ccc(C(=O)NC)cc2)n1 | -9.88%
COCC(O)CN(C)C(=O)NC1CCN(Cc2ccccn2)CC1 (stereo unspecified) | -0.0353%
COc1ncccc1NC(=O)NCC1CCS(=O)(=O)C1 (stereo unspecified) | -9.16%
Cc1ccc2oc(C(=O)N3CCc4nnc(N(C)C)cc4C3)cc2n1 | -3.25%
CC(C)n1ccnc1CN1CCCN(C(=O)CC2C=CCC2)CC1 (stereo unspecified) | 3.08%
CC(NCc1cccnc1)c1ccc(OCC(=O)NC2CC2)cc1 (stereo unspecified) | 2.36%
Cc1cc(CN(Cc2cccs2)CC2CCCO2)no1 (stereo unspecified) | 2.86%
O=C(NCc1nncn1-c1ccccc1)C1CC(=O)N(CC2CC2)C1 (stereo unspecified) | -2.97%
CCC(CO)NCc1ccc(-c2ccc(F)cc2)o1 (stereo unspecified) | -5.67%
Cc1ccc(CN2C[C@H](OCCN(C)C)[C@H]3COC[C@H]32)o1 | 1.6%
Cc1ccc(CN2C[C@@H]3COC[C@H](C(=O)N4CCCCO4)[C@@H]3C2)o1 | 3.37%
Cc1cccc(CN2C(=O)CC[C@@H]3[C@H]2CCN3C(=O)c2ccsc2)n1 | -85.7%
O=C(c1ccc[nH]1)N1CCc2c(COCC3CC3)cncc2C1 | 5.71%
CCOCC(=O)N1CCOCC2(CCN(c3ncccn3)C2)C1 (stereo unspecified) | -2.22%
Cn1cc(CN2CCC3(CC2)NC(=O)CC3c2ccncc2)cn1 (stereo unspecified) | -2.1%
CC(C)c1nn(C)cc1CNCc1cccnc1N(C)C | -1.96%

— ChEMBL document CHEMBL4513216, “Probing the Open Global Health Chemical Diversity Library for Multistage-Active Starting Points for Next-Generation Antimalarials” (ACS Infect Dis, 2020)
